This is an account of results in ChEMBL document CHEMBL1153747, “Synthesis and inhibitory activity against human monoamine oxidase of N1-thiocarbamoyl-3,5-di(hetero)aryl-4,5-dihydro-(1H)-pyrazole derivatives” (Eur J Med Chem, 2010).

Each structure is given as a SMILES string. pIC50: −log10 of the molar value.

The target in data set [1] is T1, Amine oxidase [flavin-containing] B (Homo sapiens, UniProt P27338).
T1 sequence (P27338 whole entry): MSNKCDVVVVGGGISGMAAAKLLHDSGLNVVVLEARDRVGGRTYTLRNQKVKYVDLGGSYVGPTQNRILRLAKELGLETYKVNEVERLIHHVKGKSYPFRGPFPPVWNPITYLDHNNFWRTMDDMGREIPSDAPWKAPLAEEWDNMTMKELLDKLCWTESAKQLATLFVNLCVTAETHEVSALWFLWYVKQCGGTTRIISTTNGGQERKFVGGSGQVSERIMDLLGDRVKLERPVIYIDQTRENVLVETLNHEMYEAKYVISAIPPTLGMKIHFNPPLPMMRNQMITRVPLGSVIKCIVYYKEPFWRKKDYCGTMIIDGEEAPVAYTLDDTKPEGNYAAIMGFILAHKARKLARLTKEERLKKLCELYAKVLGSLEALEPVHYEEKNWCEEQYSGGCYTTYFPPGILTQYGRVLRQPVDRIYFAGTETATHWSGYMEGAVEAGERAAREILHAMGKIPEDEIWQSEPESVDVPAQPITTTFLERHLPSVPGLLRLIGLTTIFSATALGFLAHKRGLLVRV

For another data set, the species on record is Homo sapiens. The experiment in a line: Selectivity, ratio of IC50 for human recombinant MAOA to human recombinant MAOB.
Data set [2] has as its target T2, Amine oxidase [flavin-containing] A (Homo sapiens, UniProt P21397).
T2 sequence (P21397 whole entry): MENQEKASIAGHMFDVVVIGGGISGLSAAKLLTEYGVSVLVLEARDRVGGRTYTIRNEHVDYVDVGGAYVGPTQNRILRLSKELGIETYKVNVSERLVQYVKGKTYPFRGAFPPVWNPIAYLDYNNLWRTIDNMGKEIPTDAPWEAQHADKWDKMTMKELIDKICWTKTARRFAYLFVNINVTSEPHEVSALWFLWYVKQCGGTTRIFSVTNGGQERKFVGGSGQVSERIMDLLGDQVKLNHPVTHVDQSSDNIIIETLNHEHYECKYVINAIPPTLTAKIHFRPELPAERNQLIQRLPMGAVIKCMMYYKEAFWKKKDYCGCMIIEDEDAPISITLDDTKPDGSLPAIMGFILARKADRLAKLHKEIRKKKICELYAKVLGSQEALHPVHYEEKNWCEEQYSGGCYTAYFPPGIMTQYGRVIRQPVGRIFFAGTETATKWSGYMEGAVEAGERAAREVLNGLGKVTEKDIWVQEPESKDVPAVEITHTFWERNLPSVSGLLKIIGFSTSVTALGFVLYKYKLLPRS
The experiment in a line: Inhibition of human recombinant MAOA.

The target of data set [3] is T1, Amine oxidase [flavin-containing] B. The experiment in a line: Inhibition of human recombinant MAOB at 1 mM. The settings on record: 1000 µM. The method in brief:
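Recombinant hMAO-A or hMAO-B in microsomes from baculovirus-infected BTI-TN-5B1-4 insect cells, amounts set to oxidize 165 pmol p-tyramine/min in controls. Preincubated with test drug in 0.05 M sodium phosphate pH 7.4, 15 min, 37 °C. Reaction started with Amplex Red, 1 U/mL HRP and 1 mM p-tyramine (final). […] Selectivity = IC50(MAO-A)/IC50(MAO-B).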

One may read the pIC50 as the IC50 on a negative log10 scale, so that one unit is a factor of ten. Turning to `NC(=S)N1N=C(c2ccccc2)CC1c1ccccc1` (centres undefined), in data set [1], the pIC50 is 4.32. Further, in the data set listed under Homo sapiens, the Ratio IC50 was greater than 2.1.
Take `NC(=S)N1N=C(c2ccccc2)CC1c1ccco1` (centres undefined): the pIC50 in data set [2] is 4.26; in data set [1], 4.49. The Ratio IC50 in the data set filed under Homo sapiens is 1.7.
`NC(=S)N1N=C(c2ccc[nH]2)CC1c1ccco1` (centres undefined) gave a negative logarithm of the IC50 (pIC50) in data set [1] of 4.16. In the data set listed under Homo sapiens, the Ratio IC50 was greater than 1.4.
Take `O=C(NCCN1CCOCC1)c1ccc(Cl)cc1` [MOCLOBEMIDE]: in data set [3], the “inhibition (INH)” value was “Not Active”.
As for `Cc1ccc(C2CC(c3ccco3)=NN2C(N)=S)cc1` (centres undefined), the pIC50 was 4.18 in data set [2] and 4.26 in data set [1]. Moreover, the Ratio IC50 in the data set filed under Homo sapiens stood at 1.2.
For the molecule `NC(=S)N1N=C(c2cccs2)CC1c1ccc[nH]1` (centres undefined), the pIC50 is 4.16 in data set [2] and 4.48 in data set [1]. Moreover, the Ratio IC50 in the data set listed under Homo sapiens was 2.1.
